Test results: ChEMBL document CHEMBL2021838, “Solvent effect on copper-catalyzed azide-alkyne cycloaddition (CuAAC): synthesis of novel triazolyl substituted quinolines as potential anticancer agents” (Bioorg Med Chem Lett, 2012)

What was measured:
K562 [1] = assay: Antiproliferative activity against human K562 cells assessed as cell growth inhibition at 10 uM after 24 hrs by MTT assay; type: functional; conditions: K562, 24 h, read-out: GI
How it was run: (§1)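 MTT viability assay. Cells seeded at 5 × 10³ per well and cultured with or without compound for 24 h. MTT (5 mg/ml in PBS) was then added in fresh medium and incubated 2 h at 37 °C, followed by DMSO and 1 min agitation. Absorbance was read at 570 nm. Percent inhibition of proliferation was calculated relative to the untreated control. Dose-response used […].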

MDA-MB-231 [2] = assay: Antiproliferative activity against human MDA-MB-231 cells assessed as cell growth inhibition at 1 uM after 24 hrs by MTT assay; type: functional; conditions: MDA-MB-231, 24 h, read-out: GI; how it was run: as §1
MDA-MB-231 [3] = assay: Antiproliferative activity against human MDA-MB-231 cells assessed as cell growth inhibition at 10 uM after 24 hrs by MTT assay; type: functional; conditions: MDA-MB-231, 24 h, read-out: GI; how it was run: as §1
K562 [4] = assay: Antiproliferative activity against human K562 cells assessed as cell growth inhibition at 1 uM after 24 hrs by MTT assay; type: functional; conditions: K562, 24 h, read-out: GI; how it was run: as §1
MDA-MB-231 [5] = assay: Antiproliferative activity against human MDA-MB-231 cells assessed as cell growth inhibition at 0.01 uM after 24 hrs by MTT assay; type: functional; conditions: MDA-MB-231, 24 h, read-out: GI; how it was run: as §1
MDA-MB-231 [6] = assay: Antiproliferative activity against human MDA-MB-231 cells assessed as cell growth inhibition at 0.5 uM after 24 hrs by MTT assay; type: functional; conditions: MDA-MB-231, 24 h, read-out: GI; how it was run: as §1
MDA-MB-231 [7] = assay: Antiproliferative activity against human MDA-MB-231 cells assessed as cell growth inhibition after 24 hrs by MTT assay; type: functional, cell-based; conditions: MDA-MB-231, 24 h; how it was run: as §1
MDA-MB-231 [8] = assay: Antiproliferative activity against human MDA-MB-231 cells assessed as cell growth inhibition at 0.1 uM after 24 hrs by MTT assay; type: functional; conditions: MDA-MB-231, 24 h, read-out: GI; how it was run: as §1
K562 [9] = assay: Antiproliferative activity against human K562 cells assessed as cell growth inhibition at 0.5 uM after 24 hrs by MTT assay; type: functional; conditions: K562, 24 h, read-out: GI; how it was run: as §1
K562 [10] = assay: Antiproliferative activity against human K562 cells assessed as cell growth inhibition at 0.01 uM after 24 hrs by MTT assay; type: functional; conditions: K562, 24 h, read-out: GI; how it was run: as §1
K562 [11] = assay: Antiproliferative activity against human K562 cells assessed as cell growth inhibition at 0.1 uM after 24 hrs by MTT assay; type: functional; conditions: K562, 24 h, read-out: GI; how it was run: as §1
K562 [12] = assay: Antiproliferative activity against human K562 cells assessed as cell growth inhibition after 24 hrs by MTT assay; type: functional, cell-based; conditions: K562, 24 h; how it was run: as §1

CCCCc1cn(-c2cc3nnnn3c3ccccc23)nn1
inhibition of growth at 10 µM (K562 [1]): 34.1%
inhibition of growth at 1 µM (MDA-MB-231 [2]): 55.3%
inhibition of growth at 10 µM (MDA-MB-231 [3]): 57.1%
inhibition of growth at 1 µM (K562 [4]): 28.2%

CCCCc1cn(-c2cc(-n3cc(CCCC)nn3)c3ccccc3n2)nn1
inhibition of growth at 10 µM (K562 [1]): < 30%
inhibition of growth at 10 µM (MDA-MB-231 [3]): < 30%

c1ccc(CCc2cn(-c3cc4nnnn4c4ccccc34)nn2)cc1
inhibition of growth at 10 µM (K562 [1]): 38.1%
inhibition of growth at 1 µM (MDA-MB-231 [2]): 50.5%
inhibition of growth at 10 µM (MDA-MB-231 [3]): 60.8%
inhibition of growth at 1 µM (K562 [4]): 26.7%

c1ccc(-c2cn(-c3cc4nnnn4c4ccccc34)nn2)cc1
inhibition of growth at 10 µM (K562 [1]): 29.9%
inhibition of growth at 1 µM (MDA-MB-231 [2]): 52.5%
inhibition of growth at 10 µM (MDA-MB-231 [3]): 56%
inhibition of growth at 1 µM (K562 [4]): 20.6%

CCCCCCc1cn(-c2cc3nnnn3c3ccccc23)nn1
inhibition of growth at 10 µM (K562 [1]): 37.4%
inhibition of growth at 1 µM (MDA-MB-231 [2]): 49.7%
inhibition of growth at 10 µM (MDA-MB-231 [3]): 53.4%
inhibition of growth at 1 µM (K562 [4]): 19.1%

ClCCCc1cn(-c2cc3nnnn3c3ccccc23)nn1
inhibition of growth at 10 µM (K562 [1]): 35.2%
inhibition of growth at 0.01 µM (MDA-MB-231 [5]): 11%
inhibition of growth at 0.5 µM (MDA-MB-231 [6]): 46%
inhibition of growth at 1 µM (MDA-MB-231 [2]): 60.2%
inhibition of growth at 10 µM (MDA-MB-231 [3]): 70.1%
IC50 (MDA-MB-231 [7]): 800 nM
inhibition of growth at 0.1 µM (MDA-MB-231 [8]): 24%
inhibition of growth at 1 µM (K562 [4]): 19.9%

CCCCCc1cn(-c2cc(-n3cc(CCCCC)nn3)c3ccccc3n2)nn1
inhibition of growth at 10 µM (K562 [1]): < 30%
inhibition of growth at 10 µM (MDA-MB-231 [3]): < 30%

CCCCCCc1cn(-c2cc(-n3cc(CCCCCC)nn3)c3ccccc3n2)nn1
inhibition of growth at 10 µM (K562 [1]): < 30%
inhibition of growth at 10 µM (MDA-MB-231 [3]): < 30%

Cc1ccc(-c2cn(-c3cc4nnnn4c4ccccc34)nn2)cc1
inhibition of growth at 10 µM (K562 [1]): 44.1%
inhibition of growth at 1 µM (MDA-MB-231 [2]): 47.7%
inhibition of growth at 10 µM (MDA-MB-231 [3]): 54%
inhibition of growth at 1 µM (K562 [4]): 20.6%

OCCCc1cn(-c2cc3nnnn3c3ccccc23)nn1
inhibition of growth at 10 µM (K562 [1]): 52.4%
inhibition of growth at 0.5 µM (K562 [9]): 30%
inhibition of growth at 0.01 µM (K562 [10]): 9%
inhibition of growth at 1 µM (MDA-MB-231 [2]): 42%
inhibition of growth at 0.1 µM (K562 [11]): 22%
IC50 (K562 [12]): 4600 nM
inhibition of growth at 10 µM (MDA-MB-231 [3]): 46.1%
inhibition of growth at 1 µM (K562 [4]): 47.1%

ClCCCc1cn(-c2cc(-n3cc(CCCCl)nn3)c3ccccc3n2)nn1
inhibition of growth at 10 µM (K562 [1]): < 30%
inhibition of growth at 10 µM (MDA-MB-231 [3]): < 30%

OCc1cn(-c2cc3nnnn3c3ccccc23)nn1
inhibition of growth at 10 µM (K562 [1]): 36.9%
inhibition of growth at 1 µM (MDA-MB-231 [2]): 45.8%
inhibition of growth at 10 µM (MDA-MB-231 [3]): 46.8%
inhibition of growth at 1 µM (K562 [4]): 21.8%
